From article PMC5110367 (Nature chemical biology, 2016)
Positions count from the first letter of the chain named. Like-named read-outs stand apart in the source and are kept apart here.

What was measured:
FL-Ppara = target: T1, FL-Ppara (Mus musculus, UniProt P23204); format: cell-based; conditions: Ppara-null astrocytes transduced with lenti-FL-Ppara, 4 h
T1 sequence (P23204 1-468): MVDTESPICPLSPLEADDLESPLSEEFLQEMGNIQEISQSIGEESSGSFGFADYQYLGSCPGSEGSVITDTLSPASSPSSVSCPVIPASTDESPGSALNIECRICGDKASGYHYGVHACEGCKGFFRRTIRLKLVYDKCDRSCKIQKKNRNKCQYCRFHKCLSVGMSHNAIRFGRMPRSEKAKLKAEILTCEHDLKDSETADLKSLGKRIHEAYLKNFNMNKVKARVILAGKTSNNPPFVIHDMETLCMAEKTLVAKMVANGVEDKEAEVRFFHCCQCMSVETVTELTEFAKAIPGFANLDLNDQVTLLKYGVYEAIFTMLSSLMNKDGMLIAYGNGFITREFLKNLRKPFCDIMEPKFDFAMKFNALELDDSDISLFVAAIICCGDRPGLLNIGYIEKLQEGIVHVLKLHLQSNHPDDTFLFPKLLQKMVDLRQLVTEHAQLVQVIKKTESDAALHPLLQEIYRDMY

primary mouse astrocytes = assay: MTT cell viability of tk-PPREx3-Luc-transfected astrocytes; format: cell-based; conditions: higher concentrations, 4 h
[1] = test system: PPRE-driven luciferase activity; assay: PPRE-luciferase assay in Ppara-null astrocytes transduced with empty vector; format: cell-based, mouse; conditions: 4 h
In short: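 Ppara-null astrocytes came from mixed glial cultures of 7-d-old pups. They were transduced 48 h with empty-vector lentivirions and transfected with tk-PPREx3-Luc reporter. After 24 h they were treated with different doses of test compound for 4 h, then luciferase activity was read. Values are mean ± SD of three independent experiments.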

Y464D-Ppara = target: T2, Y464D-Ppara (Mus musculus, UniProt P23204, Y464D); format: cell-based; conditions: Ppara-null astrocytes transduced with lenti-Y464D-Ppara, 4 h
T2 sequence (P23204 1-468 Y464D): T1 sequence (P23204 1-468) with Y464D

Y464D-PPARα = target: T3, Y464D-PPARα (Mus musculus, UniProt P23204, Y464D); assay: Thermal shift assay of Y464D-PPARα with ligands; format: binding
T3 sequence (P23204 1-468 Y464D): T1 sequence (P23204 1-468) with Y464D
In short: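 Differential scanning fluorimetry used purified Y464D-PPARα protein (0.5–1 μg per reaction) in kit thermal shift buffer with dye, with or without test compound. The real-time cycler ran 25°C for 2 min, then 70 cycles of 27°C 15 s/26°C 1 min with 1°C auto-increment. Signal was read on the ROX filter, and melting temperature (Tm) was derived.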

PPARα LBD = target: T4, PPARα LBD (Homo sapiens, UniProt Q07869); assay: Lanthascreen TR-FRET PPAR-alpha coactivator assay; format: biochemical
T4 sequence (Q07869 239-466 limits assumed): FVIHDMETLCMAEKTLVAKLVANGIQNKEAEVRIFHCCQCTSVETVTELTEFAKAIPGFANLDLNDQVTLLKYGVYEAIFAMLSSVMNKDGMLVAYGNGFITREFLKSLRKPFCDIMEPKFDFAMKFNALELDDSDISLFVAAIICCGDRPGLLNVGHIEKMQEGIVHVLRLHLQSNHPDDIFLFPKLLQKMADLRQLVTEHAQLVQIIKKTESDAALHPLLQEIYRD

PPARβ-LBD = target: T5, PPARβ-LBD (Homo sapiens, UniProt Q03181); assay: GC-MS of hippocampal nuclear extracts after pull-down with GST-PPARβ-LBD; format: binding; conditions: mouse hippocampal nuclear extracts
T5 sequence (Q03181 211-439 limits assumed): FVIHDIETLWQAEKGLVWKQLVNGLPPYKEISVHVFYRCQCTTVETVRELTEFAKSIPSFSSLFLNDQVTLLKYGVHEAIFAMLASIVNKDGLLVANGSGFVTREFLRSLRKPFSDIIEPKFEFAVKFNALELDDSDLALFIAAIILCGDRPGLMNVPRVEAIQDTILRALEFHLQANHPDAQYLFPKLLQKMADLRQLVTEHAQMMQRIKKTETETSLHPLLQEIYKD

Y314D-Ppara = target: T6, Y314D-Ppara (Mus musculus, UniProt P23204, Y314D); format: cell-based; conditions: Ppara-null astrocytes transduced with lenti-Y314D-Ppara, 4 h
T6 sequence (P23204 1-468 Y314D): T1 sequence (P23204 1-468) with Y314D

PPRE-luciferase activity = format: cell-based, mouse
[2] = test system: Ppara-null hippocampal neurons; format: cell-based, mouse
In short: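 Cell lysates were made in RIPA buffer with protease/phosphatase inhibitors, needle-sheared, rotated 30 min at 4°C and spun at 18,000 × g. Samples of 15–30 μg were run on 10% or 12% SDS gels and semidry-transferred to nitrocellulose. Anti-CREB (1:1000) was applied overnight at 4°C, then IR-dye secondary (1:17,000) for 45 min at room temperature. Infrared imaging followed, with densitometry normalised to loading controls.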

[3] = Ppara-null hippocampal neurons transduced with lenti-Y314D/Y464D-Ppara
[4] = Ppara-null hippocampal neurons transduced with lenti-Y464D-Ppara
[5] = Ppara-null neurons transduced with FL-Ppara
[6] = Ppara-null neurons transduced with lenti-Y314D-Ppara
[7] = Ppara-null neurons transduced with lenti-Y464D-Ppara
[8] = Ppara-null neurons transduced with lenti-Y464D/Y314D-Ppara

| SMILES | PPRE-luciferase reporter activity (FL-Ppara) | cytotoxicity (MTT) (primary mouse astrocytes) | PPRE-driven luciferase activity [1] | PPRE-luciferase activity (Y464D-Ppara) | effect on Tm (Y464D-PPARα) | EC50 (PPARα LBD) [µM] | GC-MS peak after pull-down with PPARβ-LBD (PPARβ-LBD) | PPRE-luciferase activity (Y314D-Ppara) | PPRE-luciferase activity (PPRE-luciferase activity; [3]) | PPRE-luciferase activity (PPRE-luciferase activity; [4]) | expression of CREB [2, 5] | expression of CREB [2, 6] | expression of CREB [2, 7] | expression of CREB [2, 8] |
| --- | --- | --- | --- | --- | --- | --- | --- | --- | --- | --- | --- | --- | --- | --- |
| CCCCCCCCC=CCCCCCCCC(N)=O [OCT, 9-octadecenamide] | markedly induced PPRE reporter activity | significant level of cytotoxicity | remained unable to induce PPRE-driven luciferase activity | unable to stimulate PPRE-luciferase activity | did not alter the Tm | 4.84 | did not exhibit any peak | partial induction of PPRE-luciferase activity | completely abrogated the PPRE-luciferase activity | completely abrogated the PPRE-luciferase activity | stimulated the expression of CREB | only partially restored the expression of CREB | remained unable to increase the expression of CREB | remained unable to increase the expression of CREB |
| CCCCCCCCCCCCCCCC(N)=O [HEX, hexadecanamide] | markedly induced PPRE reporter activity | significant level of cytotoxicity | remained unable to induce PPRE-driven luciferase activity | unable to stimulate PPRE-luciferase activity | did not alter the Tm | 5.26 | did not exhibit any peak | partial induction of PPRE-luciferase activity | completely abrogated the PPRE-luciferase activity | completely abrogated the PPRE-luciferase activity | stimulated the expression of CREB | only partially restored the expression of CREB | remained unable to increase the expression of CREB | remained unable to increase the expression of CREB |
